# Source: ChEMBL document CHEMBL1148785, “Second generation tetrahydroquinoline-based protein farnesyltransferase inhibitors as antimalarials” (J Med Chem, 2007)
# Experiments:
# Plasmodium falciparum [1] = assay: Inhibition of Plasmodium falciparum protein farnesyltransferase at 50 nM by scintillation proximity assay
# Plasmodium falciparum [2] = assay: Antimalarial activity against Plasmodium falciparum K1; type: functional; conditions: Plasmodium falciparum, K1; read-out: ED50 (the source's name)
# How it was run: (§1)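 Asynchronous culture in type A+ erythrocytes at 0.5% parasitemia and 0.5% hematocrit, grown in RPMI-1640 with 20% heat-inactivated human A+ plasma. Compound was serially diluted from a top final 5 µM, with DMSO vehicle as 100% growth. Plates ran 48 h at 37 °C under 5% CO2/5% O2/90% N2, then [3H]-hypoxanthine (0.3 µCi) for 24 h. Filter-harvested counts were corrected for the uninfected-RBC background. ED50 by linear regression; duplicates averaged.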
# [3] = biological target: Protein farnesyltransferase (Rattus norvegicus); assay: Inhibition of protein farnesyltransferase
# Plasmodium falciparum [4] = assay: Antimalarial activity against Plasmodium falciparum 3D7; type: functional; conditions: Plasmodium falciparum, 3D7; read-out: ED50 (the source's name); how it was run: as §1
# Plasmodium falciparum [5] = assay: Inhibition of Plasmodium falciparum protein farnesyltransferase at 0.5 nM by scintillation proximity assay
# Plasmodium falciparum [6] = assay: Inhibition of Plasmodium falciparum protein farnesyltransferase at 5 nM by scintillation proximity assay
# [7] = Inhibition of Plasmodium falciparum protein farnesyltransferase by scintillation proximity assay
smiles,measurement,setting,value
Cn1cncc1CN1CC(N(CCn2cccc2)S(=O)(=O)c2ccccn2)Cc2cc(C#N)ccc21 (stereo not given),inhibition,Plasmodium falciparum [1],99%
same,EC50,Plasmodium falciparum [2],10 nM
same,IC50,[3],1.7 nM
same,EC50,Plasmodium falciparum [4],17 nM
same,inhibition,Plasmodium falciparum [5],74%
same,inhibition,Plasmodium falciparum [6],96%
CC(C)COC(=O)N1CCC(CN(C2Cc3cc(C#N)ccc3N(Cc3cncn3C)C2)S(=O)(=O)c2ccccn2)CC1 (stereo not given),inhibition,Plasmodium falciparum [1],100%
same,EC50,Plasmodium falciparum [2],62 nM
same,IC50,[3],25 nM
same,EC50,Plasmodium falciparum [4],62 nM
same,inhibition,Plasmodium falciparum [5],88%
same,IC50,[7],1.4 nM
same,inhibition,Plasmodium falciparum [6],12%
Cn1cnc(S(=O)(=O)N(CC2CCNCC2)C2Cc3cc(C#N)ccc3N(Cc3cncn3C)C2)c1 (stereo not given),inhibition,Plasmodium falciparum [1],65%
same,EC50,Plasmodium falciparum [2],> 5000 nM
same,IC50,[3],105 nM
same,EC50,Plasmodium falciparum [4],> 5000 nM
same,inhibition,Plasmodium falciparum [5],0%
same,inhibition,Plasmodium falciparum [6],6%
Cn1cnc(S(=O)(=O)N(Cc2ccc(C(=O)O)cc2)C2Cc3cc(C#N)ccc3N(Cc3cncn3C)C2)c1 (stereo not given),inhibition,Plasmodium falciparum [1],66%
same,EC50,Plasmodium falciparum [2],> 5000 nM
same,IC50,[3],4.8 nM
same,EC50,Plasmodium falciparum [4],> 5000 nM
same,inhibition,Plasmodium falciparum [5],0%
same,inhibition,Plasmodium falciparum [6],19%
Cn1cnc(S(=O)(=O)N(Cc2ccc(-n3cccn3)cc2)C2Cc3cc(C#N)ccc3N(Cc3cncn3C)C2)c1 (stereo not given),inhibition,Plasmodium falciparum [1],98%
same,EC50,Plasmodium falciparum [2],38 nM
same,IC50,[3],2.6 nM
same,EC50,Plasmodium falciparum [4],42 nM
same,inhibition,Plasmodium falciparum [5],56%
same,IC50,[7],0.5 nM
same,inhibition,Plasmodium falciparum [6],98%
Cn1cncc1CN1CC(N(CC2CCN(C(=O)c3ccccc3)CC2)S(=O)(=O)c2ccccn2)Cc2cc(C#N)ccc21 (stereo not given),inhibition,Plasmodium falciparum [1],94%
same,EC50,Plasmodium falciparum [2],330 nM
same,IC50,[3],16 nM
same,EC50,Plasmodium falciparum [4],150 nM
same,inhibition,Plasmodium falciparum [5],63%
same,IC50,[7],7 nM
same,inhibition,Plasmodium falciparum [6],20%
Cn1cncc1CN1CC(N(CC2CCN(C(=O)CC(C)(C)C)CC2)S(=O)(=O)c2ccccn2)Cc2cc(C#N)ccc21 (stereo not given),inhibition,Plasmodium falciparum [1],96%
same,EC50,Plasmodium falciparum [2],76 nM
same,IC50,[3],7.8 nM
same,EC50,Plasmodium falciparum [4],20 nM
same,inhibition,Plasmodium falciparum [5],88%
same,IC50,[7],0.6 nM
same,inhibition,Plasmodium falciparum [6],36%
Cn1cncc1CN1CC(N(CC(=O)NC(C)(C)C)S(=O)(=O)c2nccn2C)Cc2cc(C#N)ccc21 (stereo not given),inhibition,Plasmodium falciparum [1],80%
same,EC50,Plasmodium falciparum [2],3100 nM
same,IC50,[3],5 nM
same,EC50,Plasmodium falciparum [4],750 nM
same,inhibition,Plasmodium falciparum [5],2%
same,IC50,[7],8 nM
same,inhibition,Plasmodium falciparum [6],27%
CCCC(=O)N1CCC(CN(C2Cc3cc(C#N)ccc3N(Cc3cncn3C)C2)S(=O)(=O)c2ccccn2)CC1 (stereo not given),inhibition,Plasmodium falciparum [1],95%
same,EC50,Plasmodium falciparum [2],690 nM
same,IC50,[3],6.5 nM
same,EC50,Plasmodium falciparum [4],80 nM
same,inhibition,Plasmodium falciparum [5],63%
same,IC50,[7],3 nM
same,inhibition,Plasmodium falciparum [6],12%
CCNC(=O)N1CCC(CN(C2Cc3cc(C#N)ccc3N(Cc3cncn3C)C2)S(=O)(=O)c2ccccn2)CC1 (stereo not given),inhibition,Plasmodium falciparum [1],98%
same,EC50,Plasmodium falciparum [2],65 nM
same,EC50,Plasmodium falciparum [4],67 nM
same,inhibition,Plasmodium falciparum [5],95%
same,IC50,[7],0.65 nM
same,inhibition,Plasmodium falciparum [6],60%
Cn1cncc1CN1CC(N(Cc2ccccn2)S(=O)(=O)c2ccccn2)Cc2cc(C#N)ccc21 (stereo not given),inhibition,Plasmodium falciparum [1],100%
same,EC50,Plasmodium falciparum [2],100 nM
same,IC50,[3],3.8 nM
same,EC50,Plasmodium falciparum [4],51 nM
same,inhibition,Plasmodium falciparum [5],4%
same,inhibition,Plasmodium falciparum [6],93%
CCOC(=O)N1CCC(CN(C2Cc3cc(C#N)ccc3N(Cc3cncn3C)C2)S(=O)(=O)c2ccccn2)CC1 (stereo not given),inhibition,Plasmodium falciparum [1],100%
same,EC50,Plasmodium falciparum [2],40 nM
same,IC50,[3],5.5 nM
same,EC50,Plasmodium falciparum [4],55 nM
same,inhibition,Plasmodium falciparum [5],95%
same,IC50,[7],0.5 nM
same,inhibition,Plasmodium falciparum [6],46%
CC(C)C(=O)N1CCC(CN(C2Cc3cc(C#N)ccc3N(Cc3cncn3C)C2)S(=O)(=O)c2ccccn2)CC1 (stereo not given),inhibition,Plasmodium falciparum [1],98%
same,EC50,Plasmodium falciparum [2],13 nM
same,EC50,Plasmodium falciparum [4],18 nM
same,inhibition,Plasmodium falciparum [5],91%
same,IC50,[7],0.6 nM
same,inhibition,Plasmodium falciparum [6],24%
Cn1cncc1CN1CC(N(CC2CCN(C(=O)c3ccc(Cl)cc3)CC2)S(=O)(=O)c2ccccn2)Cc2cc(C#N)ccc21 (stereo not given),inhibition,Plasmodium falciparum [1],26%
same,EC50,Plasmodium falciparum [2],1700 nM
same,EC50,Plasmodium falciparum [4],460 nM
same,inhibition,Plasmodium falciparum [5],7%
same,IC50,[7],900 nM
same,inhibition,Plasmodium falciparum [6],0%
Cn1cncc1CN1CC(N(CC2CCN(C(=O)C3CC3)CC2)S(=O)(=O)c2ccccn2)Cc2cc(C#N)ccc21 (stereo not given),inhibition,Plasmodium falciparum [1],100%
same,EC50,Plasmodium falciparum [2],10 nM
same,EC50,Plasmodium falciparum [4],11.5 nM
same,inhibition,Plasmodium falciparum [5],94%
same,IC50,[7],0.75 nM
same,inhibition,Plasmodium falciparum [6],39%
COCCCN(C1Cc2cc(C#N)ccc2N(Cc2cncn2C)C1)S(=O)(=O)c1cn(C)cn1 (stereo not given),inhibition,Plasmodium falciparum [1],99%
same,EC50,Plasmodium falciparum [2],50 nM
same,IC50,[3],7.5 nM
same,EC50,Plasmodium falciparum [4],75 nM
same,inhibition,Plasmodium falciparum [5],25%
same,inhibition,Plasmodium falciparum [6],92%
Cn1cncc1CN1CC(N(Cc2ccc3ccccc3c2Br)S(=O)(=O)c2ccccn2)Cc2cc(C#N)ccc21 (stereo not given),inhibition,Plasmodium falciparum [1],55%
same,IC50,[3],440 nM
same,inhibition,Plasmodium falciparum [6],13%
Cn1cncc1CN1CC(N(CC2CCN(S(C)(=O)=O)CC2)S(=O)(=O)c2ccccn2)Cc2cc(C#N)ccc21 (stereo not given),inhibition,Plasmodium falciparum [1],99%
same,EC50,Plasmodium falciparum [2],50 nM
same,EC50,Plasmodium falciparum [4],62 nM
same,inhibition,Plasmodium falciparum [5],93%
same,IC50,[7],0.9 nM
same,inhibition,Plasmodium falciparum [6],45%
Cn1cncc1CN1CC(N(CC2CCN(C(=O)OC(C)(C)C)CC2)S(=O)(=O)c2ccccn2)Cc2cc(C#N)ccc21 (stereo not given),inhibition,Plasmodium falciparum [1],100%
same,EC50,Plasmodium falciparum [2],180 nM
same,IC50,[3],7 nM
same,inhibition,Plasmodium falciparum [5],19%
same,inhibition,Plasmodium falciparum [6],89%
Cn1cnc(S(=O)(=O)N(Cc2ccc3ccccc3c2Br)C2Cc3cc(C#N)ccc3N(Cc3cncn3C)C2)c1 (stereo not given),inhibition,Plasmodium falciparum [1],69%
same,EC50,Plasmodium falciparum [2],4500 nM
same,IC50,[3],1000 nM
same,EC50,Plasmodium falciparum [4],3000 nM
same,inhibition,Plasmodium falciparum [5],0%
same,inhibition,Plasmodium falciparum [6],9%
Cc1ccccc1CN(C1Cc2cc(C#N)ccc2N(Cc2cncn2C)C1)S(=O)(=O)c1cn(C)cn1 (stereo not given),inhibition,Plasmodium falciparum [1],100%
same,EC50,Plasmodium falciparum [2],20 nM
same,IC50,[3],3.4 nM
same,EC50,Plasmodium falciparum [4],55 nM
same,inhibition,Plasmodium falciparum [5],34%
same,inhibition,Plasmodium falciparum [6],95%
Cc1onc(-c2ccccc2)c1CN(C1Cc2cc(C#N)ccc2N(Cc2cncn2C)C1)S(=O)(=O)c1ccccn1 (stereo not given),inhibition,Plasmodium falciparum [1],100%
same,EC50,Plasmodium falciparum [2],56 nM
same,IC50,[3],3 nM
same,EC50,Plasmodium falciparum [4],45 nM
same,inhibition,Plasmodium falciparum [5],42%
same,inhibition,Plasmodium falciparum [6],93%
Cn1cncc1CN1CC(N(Cc2cc3nsnc3cc2Cl)S(=O)(=O)c2ccccn2)Cc2cc(C#N)ccc21 (stereo not given),inhibition,Plasmodium falciparum [1],53%
same,EC50,Plasmodium falciparum [2],3000 nM
same,IC50,[3],10 nM
same,EC50,Plasmodium falciparum [4],3000 nM
same,inhibition,Plasmodium falciparum [6],4%
